The values below come from ChEMBL document CHEMBL4190374, “Structure-Function Evaluation of Imidazopyridine Derivatives Selective for δ-Subunit-Containing γ-Aminobutyric Acid Type A (GABAA) Receptors” (J Med Chem, 2018).

pEC50, pIC50: −log10 of the molar value.

The target of assay [1] is Gamma-aminobutyric acid receptor subunit alpha-6/beta-2/delta (Rattus norvegicus, UniProt P18506+P30191+P63138). As to the kind of experiment: Displacement of [3H]EBOB from rat GABA-A receptor alpha6beta2delta expressed in HEK293 cell membranes after 90 mins by liquid scintillation counting analysis. The procedure, abridged: (§1)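 Crude membranes from HEK 293 cells transiently Ca-phosphate-transfected with rat subunit cDNAs, harvested at 48 h. Membranes (150-200 µg protein) incubated with 3 nM [3H]EBOB in 50 mM Tris/citrate pH 7.3 plus 0.2 M NaCl. Compound up to 10 µM, final DMSO 0.1%, no GABA, 90 min at 21 °C. Bound radioligand collected by GF/C filtration and counted by scintillation.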
Gamma-aminobutyric acid receptor subunit alpha-6/beta-2/delta, sequence (P18506 whole entry): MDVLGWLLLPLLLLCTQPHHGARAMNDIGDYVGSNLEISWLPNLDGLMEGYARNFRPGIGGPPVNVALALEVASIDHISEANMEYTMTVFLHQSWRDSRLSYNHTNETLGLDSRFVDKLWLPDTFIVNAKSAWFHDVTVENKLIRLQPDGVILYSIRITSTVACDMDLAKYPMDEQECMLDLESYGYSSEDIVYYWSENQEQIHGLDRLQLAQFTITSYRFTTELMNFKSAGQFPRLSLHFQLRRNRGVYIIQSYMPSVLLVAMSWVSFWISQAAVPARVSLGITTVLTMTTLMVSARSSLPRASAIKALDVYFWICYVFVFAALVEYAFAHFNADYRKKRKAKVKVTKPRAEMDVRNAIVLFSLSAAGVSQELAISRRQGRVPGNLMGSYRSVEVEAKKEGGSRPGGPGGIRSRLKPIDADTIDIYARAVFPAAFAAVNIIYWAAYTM
Gamma-aminobutyric acid receptor subunit alpha-6/beta-2/delta, sequence (P30191 whole entry): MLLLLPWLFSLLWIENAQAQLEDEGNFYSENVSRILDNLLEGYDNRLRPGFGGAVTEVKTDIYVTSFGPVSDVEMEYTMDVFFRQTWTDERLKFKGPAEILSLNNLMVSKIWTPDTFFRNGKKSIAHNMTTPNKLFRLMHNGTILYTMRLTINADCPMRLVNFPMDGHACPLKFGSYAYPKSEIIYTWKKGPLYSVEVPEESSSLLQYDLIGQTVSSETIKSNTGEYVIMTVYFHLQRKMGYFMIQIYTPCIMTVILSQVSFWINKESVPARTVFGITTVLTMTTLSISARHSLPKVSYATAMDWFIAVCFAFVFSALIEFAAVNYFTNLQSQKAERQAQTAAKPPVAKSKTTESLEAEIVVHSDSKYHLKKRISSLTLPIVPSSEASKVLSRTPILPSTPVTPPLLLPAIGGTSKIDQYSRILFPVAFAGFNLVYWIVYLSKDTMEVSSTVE
Gamma-aminobutyric acid receptor subunit alpha-6/beta-2/delta, sequence (P63138 whole entry): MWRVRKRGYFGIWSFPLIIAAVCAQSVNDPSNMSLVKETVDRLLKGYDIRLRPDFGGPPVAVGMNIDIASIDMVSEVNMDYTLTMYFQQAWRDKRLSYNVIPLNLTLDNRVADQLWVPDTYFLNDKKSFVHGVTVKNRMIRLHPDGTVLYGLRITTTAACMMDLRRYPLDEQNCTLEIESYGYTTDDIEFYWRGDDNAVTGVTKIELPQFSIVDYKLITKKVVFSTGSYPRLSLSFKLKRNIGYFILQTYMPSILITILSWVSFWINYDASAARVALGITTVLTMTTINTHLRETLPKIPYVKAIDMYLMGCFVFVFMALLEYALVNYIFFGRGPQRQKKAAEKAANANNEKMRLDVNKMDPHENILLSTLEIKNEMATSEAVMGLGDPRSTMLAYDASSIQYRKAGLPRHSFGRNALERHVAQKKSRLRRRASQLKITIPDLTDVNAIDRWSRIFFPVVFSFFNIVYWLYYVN

The species entered for assay [2] is Rattus norvegicus. As to the kind of experiment: Selectivity ratio of IC50 for rat GABA-A receptor alpha6beta3 expressed in HEK293 cells to IC50 for rat GABA-A receptor alpha6beta3delta expressed in HEK293 cells. It is filed as cell-based.
Assay [3] deals with Gamma-aminobutyric acid receptor subunit alpha-6/beta-3/delta (Rattus norvegicus) (UniProt P18506+P30191+P63079). Kind of assay: Displacement of [3H]EBOB from rat GABA-A receptor alpha6beta3delta expressed in HEK293 cell membranes up to 10 uM after 90 mins by liquid scintillation counting analysis relative to control. The procedure, abridged: as §1
The target of assay [4] is Gamma-aminobutyric acid receptor subunit alpha-1/beta-3/delta (Rattus norvegicus) (UniProt P18506+P62813+P63079). As to the kind of experiment: Agonist activity at rat […] GABA-A receptor alpha1beta3delta expressed in HEK293 cells assessed as ratio of I0 to GABA Imax at 10 uM in absence of GABA by patch-clamp assay. It is filed as cell-based. The procedure, abridged: (§2)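 Whole-cell patch clamp on single fluorescent HEK 293 cells 48 h after transient co-transfection with rat subunit cDNAs plus eGFP. Extracellular solution 135 mM NaCl, 5.3 mM KCl, 2 mM CaCl2, 2 mM MgSO4, 10 mM HEPES pH 7.4, perfused 3 mL/min. Compound at 10 µM without GABA. Current expressed relative to 1 mM GABA at the same receptor (I0/Imax GABA), mean ± S.D. of n experiments.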

The target in assay [5] is Gamma-aminobutyric acid receptor subunit alpha-6/beta-3/gamma-2 (Rattus norvegicus, UniProt P18508+P30191+P63079). As to the kind of experiment: Displacement of [3H]EBOB from rat GABA-A receptor alpha6beta3gamma2 expressed in HEK293 cell membranes after 90 mins by liquid scintillation counting analysis. The procedure, abridged:
as §1

The target of assay [6] is Gamma-aminobutyric acid receptor subunit alpha-6/beta-3/gamma-2 (Rattus norvegicus) (UniProt P18508+P30191+P63079). As to the kind of experiment: Displacement of [3H]EBOB from rat GABA-A receptor alpha6beta3gamma2 expressed in HEK293 cell membranes up to 10 uM after 90 mins by liquid scintillation counting analysis relative to control. The procedure, abridged:
as §1

The target of assay [7] is Gamma-aminobutyric acid receptor subunit alpha-6/beta-2/delta (Rattus norvegicus) (UniProt P18506+P30191+P63138). Kind of assay: Displacement of [3H]EBOB from rat GABA-A receptor alpha6beta2delta expressed in HEK293 cell membranes up to 10 uM after 90 mins by liquid scintillation counting analysis relative to control. The procedure, abridged: as §1
Assay [8] has as its target T1, Gamma-aminobutyric acid receptor subunit alpha-4/beta-3/delta (Rattus norvegicus) (UniProt P18506+P28471+P63079). As to the kind of experiment: Agonist activity at rat […] GABA-A receptor alpha4beta3delta expressed in HEK293 cells assessed as ratio of I0 to GABA Imax at 10 uM in absence of GABA by patch-clamp assay. It is filed as cell-based. Put shortly:
as §2

Assay [9] addresses GABA-A receptor alpha6beta3delta (++). Kind of assay: Modulation of rat eGFP-fused GABA-A receptor alpha6beta3delta expressed in HEK293 cells in presence of GABA by patch-clamp assay.
The target in assay [10] is T1, Gamma-aminobutyric acid receptor subunit alpha-4/beta-3/delta (Rattus norvegicus). As to the kind of experiment: Displacement of [3H]EBOB from rat GABA-A receptor alpha4beta3delta expressed in HEK293 cell membranes up to 10 uM after 90 mins by liquid scintillation counting analysis relative to control. Put shortly: as §1
Assay [11] has as its target T2, Gamma-aminobutyric acid receptor subunit alpha-6/beta-3 (Rattus norvegicus) (UniProt P30191+P63079). Kind of assay: Displacement of [3H]EBOB from rat GABA-A receptor alpha6beta3 expressed in HEK293 cell membranes up to 10 uM after 90 mins by liquid scintillation counting analysis relative to control. The procedure, abridged: as §1
The target of assay [12] is T2, Gamma-aminobutyric acid receptor subunit alpha-6/beta-3 (Rattus norvegicus). Kind of assay: Agonist activity at rat […] GABA-A receptor alpha6beta3 expressed in HEK293 cells assessed as ratio of I0 to GABA Imax at 10 uM in absence of GABA by patch-clamp assay. It is filed as cell-based. Put shortly: as §2
Assay [13] addresses Gamma-aminobutyric acid receptor subunit alpha-1/beta-3/gamma-2 (Rattus norvegicus) (UniProt P18508+P62813+P63079). Kind of assay: Modulation of rat […] GABA-A receptor alpha1beta3gamma2 expressed in HEK293 cells up to 10 uM in presence of GABA by patch-clamp assay relative to control. It is filed as cell-based. Put shortly:
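Rat GABA-A subunits were transiently co-transfected with eGFP into HEK293 cells on coverslips. Fluorescent cells were recorded by whole-cell patch clamp 48 h later; bath pH 7.4, KCl/KOH pipette pH 7.2. Compound was applied at increasing concentrations up to 10 µM with the receptor-specific GABA EC20. Peak currents were fitted logistically for EC50, Hill and % modulation, as mean ± S.E.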

Assay [14] has as its target Gamma-aminobutyric acid receptor subunit alpha-6/beta-3/delta (Rattus norvegicus, UniProt P18506+P30191+P63079). Kind of assay: Displacement of [3H]EBOB from rat GABA-A receptor alpha6beta3delta expressed in HEK293 cell membranes after 90 mins by liquid scintillation counting analysis. Put shortly: as §1
Assay [15] deals with Gamma-aminobutyric acid receptor subunit alpha-1/beta-3 (Rattus norvegicus) (UniProt P62813+P63079). Kind of assay: Agonist activity at rat […] GABA-A receptor alpha1beta3 expressed in HEK293 cells assessed as ratio of I0 to GABA Imax at 10 uM in absence of GABA by patch-clamp assay. It counts as cell-based. Put shortly: as §2
Assay [16] deals with GABA A receptor alpha-6/beta-2/gamma-2 (Rattus norvegicus) (UniProt P18508+P30191+P63138). Kind of assay: Displacement of [3H]EBOB from rat GABA-A receptor alpha6beta2gamma2 expressed in HEK293 cell membranes up to 10 uM after 90 mins by liquid scintillation counting analysis relative to control. Put shortly:
as §1

Assay [17] relates to GABA-A receptor alpha6beta3delta (++). As to the kind of experiment: Modulation of rat eGFP-fused GABA-A receptor alpha6beta3delta expressed in HEK293 cells up to 10 uM in presence of GABA by patch-clamp assay relative to control.
For assay [18], the target named is Gamma-aminobutyric acid receptor subunit alpha-6/beta-2 (Rattus norvegicus) (UniProt P30191+P63138). Kind of assay: Displacement of [3H]EBOB from rat GABA-A receptor alpha6beta2 expressed in HEK293 cell membranes up to 10 uM after 90 mins by liquid scintillation counting analysis relative to control. Put shortly: as §1
The species entered for assay [19] is Rattus norvegicus. As to the kind of experiment: Selectivity ratio of IC50 for rat GABA-A receptor alpha4beta3 expressed in HEK293 cells to IC50 for rat GABA-A receptor alpha4beta3delta expressed in HEK293 cells. It counts as cell-based.

Gamma-aminobutyric acid receptor subunit alpha-6/beta-3/delta, sequence (P18506 whole entry): as the sequence (P18506 whole entry) above
Gamma-aminobutyric acid receptor subunit alpha-6/beta-3/delta, sequence (P30191 whole entry): as the sequence (P30191 whole entry) above
Gamma-aminobutyric acid receptor subunit alpha-6/beta-3/delta, sequence (P63079 whole entry): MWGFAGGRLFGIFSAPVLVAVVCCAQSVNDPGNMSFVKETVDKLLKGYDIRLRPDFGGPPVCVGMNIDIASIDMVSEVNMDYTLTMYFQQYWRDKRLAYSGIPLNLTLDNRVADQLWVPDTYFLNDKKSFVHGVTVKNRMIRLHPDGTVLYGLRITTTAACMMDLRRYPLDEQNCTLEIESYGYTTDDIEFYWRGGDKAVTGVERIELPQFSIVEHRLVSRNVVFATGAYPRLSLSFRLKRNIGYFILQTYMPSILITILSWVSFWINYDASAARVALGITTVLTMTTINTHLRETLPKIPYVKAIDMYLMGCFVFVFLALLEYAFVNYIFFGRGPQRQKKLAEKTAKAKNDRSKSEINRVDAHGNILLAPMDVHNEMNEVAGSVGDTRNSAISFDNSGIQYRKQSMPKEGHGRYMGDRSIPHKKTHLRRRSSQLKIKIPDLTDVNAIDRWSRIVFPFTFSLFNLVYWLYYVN
Gamma-aminobutyric acid receptor subunit alpha-6/beta-3/gamma-2, sequence (P18508 whole entry): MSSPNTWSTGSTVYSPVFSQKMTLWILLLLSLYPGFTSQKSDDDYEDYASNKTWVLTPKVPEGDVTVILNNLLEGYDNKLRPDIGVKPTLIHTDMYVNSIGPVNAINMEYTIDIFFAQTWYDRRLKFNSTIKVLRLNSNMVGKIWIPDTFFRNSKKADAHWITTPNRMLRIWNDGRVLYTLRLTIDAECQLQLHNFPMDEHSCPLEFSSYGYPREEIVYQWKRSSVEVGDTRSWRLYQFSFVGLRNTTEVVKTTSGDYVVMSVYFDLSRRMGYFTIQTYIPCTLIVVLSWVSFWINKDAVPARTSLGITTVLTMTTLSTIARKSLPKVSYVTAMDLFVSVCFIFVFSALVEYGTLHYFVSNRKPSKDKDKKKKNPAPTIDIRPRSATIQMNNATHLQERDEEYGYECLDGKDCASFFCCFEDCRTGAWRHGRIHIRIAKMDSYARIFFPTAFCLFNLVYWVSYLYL
Gamma-aminobutyric acid receptor subunit alpha-6/beta-3/gamma-2, sequence (P30191 whole entry): as the sequence (P30191 whole entry) above
Gamma-aminobutyric acid receptor subunit alpha-6/beta-3/gamma-2, sequence (P63079 whole entry): as the sequence (P63079 whole entry) above

In the case of `O=C(Nc1c(-c2cccs2)nc2c(Br)cc(Br)cn12)c1ccc(Cl)cc1`, the negative logarithm of the IC50 (pIC50) in [1] is 6.82; in assay [5] it was 6.03; in assay [14], 6.51. Moreover, the values for the Ratio IC50 in the assay filed under Rattus norvegicus [2] and in the assay filed under Rattus norvegicus [19] were 2.5 and 4, respectively. In addition, the Imax in assay [3] was found to be 84%; in assay [6], 94%; in [7] it was 82%; in [10], 61%; in assay [11] it was 90%; in [16], 89%. In assay [18], this molecule came in with an Imax of 93%. Further, the Ratio in assay [4] was 0.323; in [8], 1.61; in assay [12], 1.48; in [15], 0.074. Moreover, the pEC50 in assay [9] is 6.89. The Activity amounted to 139% in assay [13] and 802% in assay [17].
